The source of these data is ChEMBL document CHEMBL3352210, “Aurones as histone deacetylase inhibitors: identification of key features” (Bioorg Med Chem Lett, 2014).

In general, inhibition refers to the relative decrease from the control value, in per cent. As usually defined, the IC50 is the midpoint of a concentration-inhibition curve. High values mean weaker potency in that assay, low ones greater potency in that assay.

The target of series [1] is T1, Histone deacetylase (Homo sapiens) (UniProt Q13547+O15379+Q9UBN7+Q92769+Q9UQL6+Q8WUI4+Q9BY41+Q96DB2+P56524+Q9UKV0+Q969S8). The experiment in a line: Inhibition of HDAC in human HeLa cell extract at 100 uM after 15 mins by fluorescence assay. It is filed as protein assay.
In a further series the target is Histone deacetylase. The experiment in a line: Inhibition of HDAC in human HeLa cell extract after 15 mins by fluorescence assay. It is filed as protein assay.
Series [2] addresses T1, Histone deacetylase (Homo sapiens). The experiment in a line: Inhibition of HDAC in human MeT-5A cells assessed as hisone H3 acetylation after 16 hrs by BRET assay. It is filed as cell-based. In outline:
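MeT-5A cells transfected with phRluc-C1-BrD and pEYFP-C1 histone H3, then exposed 16 h to increasing doses; BRET signal read as measure of histone H3 acetylation (rise in signal = more acetylation). SAHA used as positive control. Means ± SEM of three independent experiments.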
A general note: BRET reads energy transfer from a luciferase to a nearby fluorophore.

A short description of series [3]: Cytotoxicity against human MeT-5A cells after 16 hrs by luciferase reporter gene assay. The class given is cell-based. Background: A reporter such as luciferase makes a cellular process visible.
The nature of series [4]: Cytotoxicity against human MCF7 cells assessed as cell viability at 15 uM after 72 hrs by Celltitre-glo assay. The settings on record: read-out: Activity. The class given is cell-based.
A short description of series [5]: Cytotoxicity against human HepG2 cells assessed as cell viability at 15 uM after 72 hrs by Celltitre-glo assay. It is filed as cell-based. The settings on record: read-out: Activity.
Series [6] has as its target T2, NAD-dependent protein deacetylase sirtuin-2 (Homo sapiens) (UniProt Q8IXJ6).
T2 sequence (whole entry): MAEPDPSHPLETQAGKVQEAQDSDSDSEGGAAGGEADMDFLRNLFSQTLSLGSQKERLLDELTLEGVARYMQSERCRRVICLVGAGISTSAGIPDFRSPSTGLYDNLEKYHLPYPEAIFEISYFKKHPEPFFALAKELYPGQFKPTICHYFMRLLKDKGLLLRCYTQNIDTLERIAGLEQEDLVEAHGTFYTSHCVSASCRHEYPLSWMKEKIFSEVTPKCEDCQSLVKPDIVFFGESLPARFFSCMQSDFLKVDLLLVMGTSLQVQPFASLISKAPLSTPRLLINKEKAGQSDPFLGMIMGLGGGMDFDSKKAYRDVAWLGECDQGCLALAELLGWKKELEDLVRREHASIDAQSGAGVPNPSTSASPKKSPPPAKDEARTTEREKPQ
Description: Modulation of sirtuin 2 (unknown origin) by thermal shift assay. The method in brief: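 Sirtuin 2 modulation tested by thermal shift assay.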

For series [7], the target named is T3, Retinoic acid receptor beta (Homo sapiens) (UniProt P10826).
T3 sequence (whole entry): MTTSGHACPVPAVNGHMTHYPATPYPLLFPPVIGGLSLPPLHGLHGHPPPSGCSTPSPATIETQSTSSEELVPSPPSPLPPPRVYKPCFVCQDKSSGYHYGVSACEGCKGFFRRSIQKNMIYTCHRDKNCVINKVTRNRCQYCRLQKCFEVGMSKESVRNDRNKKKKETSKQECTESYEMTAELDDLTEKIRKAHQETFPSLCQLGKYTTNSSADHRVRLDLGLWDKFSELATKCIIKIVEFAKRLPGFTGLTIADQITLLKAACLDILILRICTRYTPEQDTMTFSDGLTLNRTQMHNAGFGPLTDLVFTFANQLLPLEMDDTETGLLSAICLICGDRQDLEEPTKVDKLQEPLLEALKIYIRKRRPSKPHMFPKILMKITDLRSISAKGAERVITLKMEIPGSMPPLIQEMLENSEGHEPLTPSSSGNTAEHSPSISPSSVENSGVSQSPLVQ
The experiment in a line: Inhibition of RAR-beta (unknown origin) assessed as change in DNA methylation. In outline: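 DNA methylation changes assessed by specific PCR for RARb.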

Calls of active or inactive are those of the source. The rule behind the calls is not given here.

In the case of `COc1ccc(/C=C2\Oc3ccccc3C2=O)cc1OC` [3',4'-DIMETHOXY-AURONE], the inhibition in series [1] was 51%; in series [2], “Dose-dependent effect”. The 50% inhibitory concentration (IC50) at Histone deacetylase was determined as 71 µM. In series [3], the Activity entry is given as “Dose-dependent effect”. Moreover, the viability at 72 h, 15 µM in series [4] worked out at 91%; in series [5], 114%. The inhibition result in series [6] and in series [7] was “inactive” each time.

The compound `COc1cccc(/C=C2\Oc3ccccc3C2=O)c1` [3'-METHOXY-AURONE] showed an inhibition in series [1] of 1%. Moreover, the viability at 72 h, 15 µM in series [4] worked out at 89%; in series [5], 101%. Further, the inhibition result in series [6] and in series [7] was “inactive” throughout.

For the compound `COc1ccc(/C=C2\Oc3ccc(Br)cc3C2=O)cc1OC`, the inhibition is 14% in series [1] and “Dose-dependent effect” in series [2]. Besides, the Activity entry in series [3] is “Dose-dependent effect”. The figures for the viability at 72 h, 15 µM in series [4] and in series [5] were 108% and 93%, respectively. Besides, the inhibition result in series [6] and in series [7] was “inactive” in each case.

For the compound `COc1cc(OC)c2c(c1)O/C(=C\c1ccccc1Cl)C2=O`, the inhibition in series [1] was determined as 46%. Also, the viability at 72 h, 15 µM worked out at 72% in series [4] and 80% in series [5]. In addition, the inhibition entry in series [6] and in series [7] was “inactive” throughout.

In series [1], `O=C(/C=C/c1ccc(Cl)cc1)c1ccccc1O` gave an inhibition of 0%. The values for the viability at 72 h, 15 µM in series [4] and in series [5] were 90% and 62%, respectively. The inhibition result in series [6] and in series [7] was “inactive” in each case.

As to `COc1ccc(/C=C2\Oc3ccccc3C2=O)cc1` [4'-METHOXY-AURONE], in series [1], the inhibition is 23%. Also, the viability at 72 h, 15 µM was 88% in series [4] and 65% in series [5]. The inhibition entry in series [6] and in series [7] was “inactive” throughout.

In turn, `COc1cc(OC)c2c(c1)O/C(=C\c1ccccc1)C2=O` yielded an inhibition in series [1] of 27%. Further, the viability at 72 h, 15 µM in series [4] was 73%; in series [5], 9%. Also, the inhibition entry in series [6] and in series [7] was “inactive” throughout.

For `Cc1ccc(/C=C2\Oc3ccccc3C2=O)cc1`, the inhibition in series [1] was found to be 5%. The viability at 72 h, 15 µM is 86% in series [4] and 35% in series [5]. In addition, the inhibition result in series [6] and in series [7] was “inactive” each time.

In series [1], `O=C(O)c1ccc(/C=C2\Oc3ccccc3C2=O)cc1` showed an inhibition of 28%. In addition, the viability at 72 h, 15 µM in series [4] worked out at 105%; in series [5] it was 73%. Further, the inhibition entry in series [6] and in series [7] was “inactive” throughout.

Turning to `COCOc1cc(OCOC)c2c(c1)O/C(=C\c1ccc(OCOC)c(OCOC)c1)C2=O`, the inhibition in series [1] was 75%. At Histone deacetylase, this compound showed an IC50 of 40 µM. Also, the viability at 72 h, 15 µM came out at 21% in series [4] and 7% in series [5]. Moreover, the inhibition result in series [6] and in series [7] was “inactive” each time.

Regarding `O=C(O)c1ccc(/C=C2\Oc3ccc(Cl)cc3C2=O)cc1`, the inhibition in series [1] turned out to be 30%. Moreover, the viability at 72 h, 15 µM in series [4] came out at 109%; in series [5], 86%. The inhibition entry in series [6] and in series [7] was “inactive” in each case.

`COc1cccc(/C=C2\Oc3ccccc3C2=O)c1OC` returned an inhibition in series [1] of 12%. Also, the viability at 72 h, 15 µM in series [4] was determined as 94%; in series [5], 104%. Further, the inhibition result in series [6] and in series [7] was “inactive” throughout.

In the case of `COc1ccccc1/C=C1\Oc2ccccc2C1=O` [(Z)-2'-METHOXYAURONE], in series [1], the inhibition came to 7%. The viability at 72 h, 15 µM in series [4] is 88%; in series [5], 103%. Further, the inhibition entry in series [6] and in series [7] was “inactive” each time.

As to `O=C1/C(=C/c2ccc(Cl)cc2)Oc2ccccc21`, the inhibition in series [1] turned out to be 13%. Besides, the results for the viability at 72 h, 15 µM in series [4] and in series [5] were 85% and 110%, respectively. The inhibition entry in series [6] and in series [7] was “inactive” throughout.

Take `COc1cccc(/C=C2\Oc3ccc(Cl)cc3C2=O)c1OC`: the inhibition in series [1] is 6%. For the same compound, the viability at 72 h, 15 µM was determined as 115% in series [4] and 99% in series [5]. Also, the inhibition result in series [6] and in series [7] was “inactive” in each case.

In series [1], `COc1cc(OC)c2c(c1)O/C(=C\c1ccccc1OC)C2=O` gave an inhibition of 7%. Moreover, the viability at 72 h, 15 µM was determined as 89% in series [4] and 104% in series [5]. Also, the inhibition entry in series [6] and in series [7] was “inactive” in each case.

`COc1ccc(/C=C2\Oc3cc(OC)cc(OC)c3C2=O)cc1` [4,4',6-TRIMETHOXY-AURONE] gave an inhibition in series [1] of 20%. Further, the viability at 72 h, 15 µM in series [4] stood at 10%; in series [5], 119%. In addition, the inhibition entry in series [6] and in series [7] was “inactive” throughout.

Compound `Cc1ccc(/C=C/C(=O)c2ccccc2O)cc1` returned an inhibition in series [1] of 0%. For the same compound, the viability at 72 h, 15 µM is 96% in series [4] and 120% in series [5]. The inhibition entry in series [6] and in series [7] was “inactive” in each case.
